# Source: PubChem
# OXTR potentiate: potentiators of human oxytocin receptor. hit rate 0.061% among 320,000. P30559. CHO-OTR cells, Fluo-8 calcium fluorescence, potentiator mode; 0% = oxytocin EC15, 100% = EC100. activation, % at 3 µM. AID 2445;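 active = activation above that plate's cutoff, the mean activation of tested compounds plus 3 SD, cut at about 6.6% in these data, passing the limit was not always enough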
#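 Replication – single well per compound, singlicate · Assay system – CHO cell line stably expressing human OTR · Timing – 6 min pre-incubation, 100 s read · Measure – normalized max/min fluorescence ratio, % activation · Doses – 3.0 µM, one dose · Detection – Fluo-8 calcium dye fluorescence · Probe or stimulus – oxytocin near EC15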
# V1aR counter: counter-screen for oxytocin receptor agonists: human V1a receptor agonists. AID 2797. CHO-V1R cells, Fluo-8 calcium fluorescence, agonist mode; 0% DMSO, 100% 3 nM vasopressin. activation, % at 3 µM. P37288. hit rate 0.25% among 320,000;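 active = activation above the mean activation of all tested compounds plus 3 SD, per screening run, cut at about 20% in these data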;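 note: signal is peak over basal fluorescence ratio across a 100 second FLIPR read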
# Target sequence (P37288 whole entry, looked up): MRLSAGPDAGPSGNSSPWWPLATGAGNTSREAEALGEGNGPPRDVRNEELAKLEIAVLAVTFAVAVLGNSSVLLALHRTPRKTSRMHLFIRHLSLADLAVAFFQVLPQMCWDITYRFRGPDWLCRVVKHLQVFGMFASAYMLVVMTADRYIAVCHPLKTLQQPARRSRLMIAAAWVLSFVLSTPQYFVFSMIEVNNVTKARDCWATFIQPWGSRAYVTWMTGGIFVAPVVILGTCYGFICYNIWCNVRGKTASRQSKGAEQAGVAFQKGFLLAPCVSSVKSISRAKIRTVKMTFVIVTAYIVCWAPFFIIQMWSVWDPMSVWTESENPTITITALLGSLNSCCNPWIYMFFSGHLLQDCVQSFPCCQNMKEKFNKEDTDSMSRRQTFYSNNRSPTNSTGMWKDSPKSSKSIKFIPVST
# TAAR1 agonist: human TAAR1 agonism. Q96RJ0. CHO RD-HGA16 TAAR1, Fluo-8 calcium fluorescence; vehicle wells 0%, saturating PEA agonist 100%. activation, % at 3 µM. hit rate 0.99% among 360,000. AID 624467;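 active = activation above the mean activation of all test compounds in the run plus 3 SD, cut at about 38% in these data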
# Target sequence (Q96RJ0 whole entry, looked up): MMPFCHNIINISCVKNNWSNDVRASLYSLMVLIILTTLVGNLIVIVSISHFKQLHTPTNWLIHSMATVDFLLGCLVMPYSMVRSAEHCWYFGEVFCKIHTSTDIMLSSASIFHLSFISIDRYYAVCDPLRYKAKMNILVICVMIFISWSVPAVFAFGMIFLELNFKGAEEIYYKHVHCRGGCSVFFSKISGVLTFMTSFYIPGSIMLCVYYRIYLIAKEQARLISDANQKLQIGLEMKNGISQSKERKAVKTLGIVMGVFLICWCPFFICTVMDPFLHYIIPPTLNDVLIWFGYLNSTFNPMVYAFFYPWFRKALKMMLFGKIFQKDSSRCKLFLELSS
#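 System: CHO RD-HGA16 cells carrying human TAAR1 plus Gα16; Incubation: 17-24 h seeding, 75 min 37 °C dye, 30 min RT; Measured by: Fluo-8 fluorescence, 5 s baseline then 140 s kinetic read; Control set: DMSO and PEA EC100; Replication: single well for each compound.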
# OXTR agonist: activates the human oxytocin receptor. AID 2435. P30559. hit rate 0.32% among 320,000. activation, % at 3 µM. CHO-OTR cells, Fluo-8 calcium fluorescence; normalized: DMSO 0%, oxytocin 100%;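 active = activation above the mean of all tested compounds plus 3 SD, cutoff set per screening run, cut at about 20% in these data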;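 note: peak over basal fluorescence ratio from a 100 s FLIPR kinetic read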
# TAAR1 antagonist: antagonists of human TAAR1 | hit rate 1.5% among 360,000 | CHO RD-HGA16 TAAR1, Fluo-8 calcium fluorescence, antagonist | AID 624466 | inhibition, % at 3 µM;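 active = inhibition above a per-plate cutoff, the mean inhibition of test compounds on that plate plus 3 SD, cut at about 49% in these data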
#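 Assay system: RD-HGA16 CHO cells with stable hTAAR1 and Gα16 / Reagent: EC80 β-phenethylamine stimulus / Doses: 3 µM, single point / Timing: dye loading 75 min at 37 °C, then 30 min room temperature / Measured by: Fluo-8 intracellular calcium dye fluorescence, real-time kinetic reads / Controls: vehicle wells and EC80 agonist wells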
# TAAR1 ag conf: human TAAR1 agonism, confirmed; shares compounds with TAAR1 agonist; CHO RD-HGA16 TAAR1, Fluo-8 calcium fluorescence; scaled: DMSO 0%, maximal phenethylamine 100%; activation, % at 3 µM; hit rate 82% among 2,400;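 active = activation above a cutoff set at the run's mean compound activation plus 3 SD, cut at about 39% in these data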
# Ga16 ag counter: nonselective agonist in parental cells, TAAR1 agonist counter-screen | shares compounds with TAAR1 agonist | CHO-Ga16 parental, Fluo-8 calcium fluorescence; normalized to maximal ATP response, DMSO zero | activation, % at 3 µM | hit rate 50% among 2,400 | AID 651787;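 active = activation above the run cutoff, the mean activation over all tested wells plus 3 SD, cut at about 12% in these data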
# TAAR1 desensitize: TAAR1 response desensitization, agonist counter-screen. shares compounds with TAAR1 agonist. inhibition, % at 3 µM. CHO RD-HGA16 hTAAR1, Fluo-8 calcium, beta-PEA response inhibition. hit rate 46% among 2,400;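 active = inhibition above the run cutoff, the mean inhibition of all test compounds plus 3 SD, cut at about 49% in these data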;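 note: beta-PEA stimulus applied at its EC80; loss of beta-PEA calcium signal after compound pretreatment read as receptor desensitization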
# Ga16 antag count: counter-screen for TAAR1 agonists: nonselective Ga16 antagonists. shares compounds with TAAR1 agonist. hit rate 39% among 2,400. inhibition, % at 3 µM. CHO-Ga16 ATP-induced calcium, Fluo-8 fluorescence. AID 651952;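 active = inhibition above the plate's mean compound inhibition plus 3 SD, computed per plate, cut at about 22% in these data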
# Hits are given with their value; . = inactive; / = no result shown. A selection: hits, their analogues and other compounds. The true share with any hit is near 2.3%.
SMILES,OXTR potentiate,V1aR counter,TAAR1 agonist,OXTR agonist,TAAR1 antagonist,TAAR1 ag conf,Ga16 ag counter,TAAR1 desensitize,Ga16 antag count
C=CCN1C=C/C(=C\C=C(C#N)C#N)c2ccccc21,.,.,66,.,.,74,.,66,26
CC(=C1C(=O)c2ccccc2C1=O)N1CCc2ccccc2C1,.,.,/,.,/,/,.,/,.
CCCCN(C)CCC(=O)Nc1ccc2c(c1)CCC2,.,.,44,.,.,69,.,.,.
CC1CN(C(=O)c2ccccc2)CCC1=NO (centres undefined),/,/,.,/,.,/,/,/,/
Cc1cccc(CNC(=O)c2ccc3nc(Cc4ccccc4F)oc3c2)n1,.,.,.,.,.,/,/,/,/
Cc1cc2c(cc1S(=O)(=O)CCC(=O)NCCc1ccccc1)OCC(=O)N2,.,.,89,.,52,101,.,75,.
COc1cc2c(c(OC)c1OC)C1(CCCCC1)CC2NS(=O)(=O)C(C)C (centres undefined),/,/,92,/,49,.,.,.,.
Cc1cccc(C(=O)NNC(=S)NC(=O)c2ccccc2)c1,.,108,169,83,107,133,105,92,75
C[C@@H](C(=O)NCCc1ccccc1F)N1C(=O)N2CCc3c([nH]c4ccccc34)[C@@]2(C)C1=O,.,.,59,.,.,73,.,.,.
N#C/C(=C\c1ccccn1)c1nc2ccccc2s1,.,31,72,28,75,.,29,.,53
CN(C)S(=O)(=O)Oc1cccc(C(=O)Nc2cccc(Cl)c2)c1,.,.,.,.,.,/,/,/,/
Cc1ccc2nc(NCc3ccccc3)[nH]c2c1,.,.,43,.,.,66,.,.,.
COC(=O)c1cnc(Nc2nc(C(N)Cc3ccccc3)cs2)nc1C(F)(F)F (centres undefined),/,/,63,/,.,50,27,.,23
NC(Cc1ccc(C(F)(F)F)cc1)c1csc(Nc2nccc(C(F)(F)F)n2)n1 (centres undefined),/,/,61,/,.,43,20,.,23
COc1cc(/C=C2\S/C(=N/S(=O)(=O)c3ccc(C)cc3)NC2=O)c([N+](=O)[O-])cc1OC,.,.,.,.,.,/,/,/,/
CN=C(Nc1ccc2c(c1)OCO2)SC1CC(=O)N(c2ccccc2)C1=O (centres undefined),.,.,.,.,.,/,/,/,/
O=C(Nc1ccccc1)[C@@H]1CC=C[C@@H]2CCN(Cc3ccccc3)C(=O)[C@@H]21,.,.,.,.,.,/,/,/,/
Cc1ccc(NC(=O)COC(=O)Cc2ccc(Br)cc2)cc1S(=O)(=O)N1CCOCC1,.,.,.,.,.,/,/,/,/
COc1ccc(NC(=S)N2CCc3ccccc3C2)cc1OC,.,.,/,.,/,/,.,/,.
CCc1ncn(CCc2ccccc2OC)c1C(C)C,/,/,53,/,.,63,.,.,.
CC1CCCC(C)N1C(=O)CNCc1ccc2c(c1)OCO2 (centres undefined),.,.,71,.,.,.,.,.,.
N#C/C(=C/c1ccc(N2CCCCC2)o1)C(=O)Nc1ccc2ccccc2c1,/,/,268,/,107,199,223,93,95
Cc1ccc(C(=O)Nc2nc(C(N)Cc3ccc(C(F)(F)F)cc3)cs2)cc1 (centres undefined),/,/,65,/,.,52,29,.,43
COc1cc(CN2CCCC(C(=O)c3ccc(C(C)(C)C)cc3)C2)cc(OC)c1O (centres undefined),.,.,54,.,.,.,.,.,.
CCOc1ccc(-c2c(C(=O)N/N=C/c3cccc(Br)c3)nnn2-c2nonc2N)cc1,.,.,.,.,.,/,/,/,/
SMILES,OXTR potentiate,V1aR counter,TAAR1 agonist,OXTR agonist,TAAR1 antagonist,TAAR1 ag conf,Ga16 ag counter,TAAR1 desensitize,Ga16 antag count
Cc1ccccc1OCc1nc2ccccc2c(=O)n1/N=C/c1cccc([N+](=O)[O-])c1,.,.,.,.,.,/,/,/,/
Cc1ccccc1-c1nc(P(=O)(c2ccccc2)c2ccccc2)c(N2CCOCC2)o1,.,.,.,.,.,/,/,/,/
Cn1c(=O)c(C(=O)NNC(=O)c2ccccc2Br)c(O)c2ccccc21,.,.,.,.,.,/,/,/,/
CCOC(=O)c1c(C)oc2ccc(O)c(CN(C)C)c12,.,.,.,.,.,/,/,/,/
CC1=C(C)CS(=O)N(S(=O)(=O)c2ccc(Cl)cc2)C1 (centres undefined),.,.,77,.,.,77,54,.,.
O=C(CSC1=NS(=O)(=O)c2cc(F)ccc2N1)NCCc1ccccc1,.,.,101,.,81,105,.,94,.
COc1ccc(-c2cc(C3CCN(CC(O)C(F)(F)F)CC3)[nH]n2)cc1 (centres undefined),.,.,44,.,.,77,.,55,.
COc1ccc(OC)c(-c2csc(NC(=O)COC(=O)C3(C)CC3(Cl)Cl)n2)c1 (centres undefined),.,.,.,.,.,/,/,/,/
CNC[C@H](CC1CCCCC1)NC[C@H](Cc1ccccc1)NCCC12CC3CC(CC(C3)C1)C2,.,.,56,.,.,94,81,81,89
Cc1cccc(NC2=NCC(=O)N2CCc2ccccc2)c1,.,.,86.2,.,51.2,106.2,.,84.7,.
C=C(C)CN(CC)C(=O)COc1ccc(S(=O)(=O)Nc2ccc(OC)cc2)cc1,.,24,63,29,.,59,30,.,22
CCCCNc1ccc2c(c1)OC[C@H](C)NS2(=O)=O,/,/,.,/,.,/,/,/,/
Cn1nc(C(=O)OCc2ccccc2F)c2ccccc2c1=O,.,.,432,.,94,.,.,.,28
C=CC[C@@H](CC(=O)NCCO)C(=O)NCCOC(=O)[C@@H](CC=C)Cc1ccc(F)cc1,.,.,.,.,.,/,/,/,/
O=C(CN1CCN(c2ccccc2)CC1)Nc1ccccc1C(=O)NCCc1ccccc1,/,/,76,/,88,82,.,75,32
Cc1ccccc1-c1cc(C(=O)NCc2ccc3c(c2)OCO3)nn1CC1CC(c2cccc([N+](=O)[O-])c2)=NO1 (centres undefined),.,.,.,.,.,/,/,/,/
Cc1cc2c(cc1C)-n1nnnc1C(N1CCCNCC1)C(=O)N2 (centres undefined),/,/,.,/,.,/,/,/,/
Cc1ccc(CONC(=O)c2cccc([N+](=O)[O-])c2)cc1,.,.,.,.,.,/,/,/,/
CC(=O)C1CCC2C3CC=C4CC(SC(=N)N)CCC4(C)C3CCC12C (centres undefined),/,/,84,/,81,111,69,91,53
Cc1ccc(NC(=O)COC(=O)c2cccc(N3C(=O)c4ccccc4C3=O)c2)cc1,.,.,.,.,.,/,/,/,/
NC(Cc1ccc(F)cc1)c1csc(Nc2ccc(C(F)(F)F)cn2)n1 (centres undefined),/,/,74,/,.,49,27,.,35
OC(c1ccccc1)(c1ccccc1)C1CCN(CCCOc2ccc(-c3ccncc3)cc2)CC1,/,/,42,/,53,46,27,54,36
